The source of these data is ChEMBL document CHEMBL2034829, “Truncated phosphonated C-1'-branched N,O-nucleosides: a new class of antiviral agents” (Bioorg Med Chem, 2012).

Calls of active or inactive are those of the source. No cut-off for these calls is given here.

Data set [1] relates to Human T-cell leukemia virus type I. The data set is described as follows: Antiviral activity against HTLV1 infected in PBMC assessed as decrease in viral core protein p19 production. The class given is functional, organism-based. In outline:
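PBMC co-cultivated with a chronically HTLV-1-infected cell line, with test compounds present; infection measured as production of viral core protein p19.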

Data set [2] deals with Human immunodeficiency virus 1. The data set is described as follows: Antiviral activity against HIV1 infected in CEM cells after 72 hrs by GFP reporter gene assay. The following applies: for IC50: Human immunodeficiency virus 1, CCRF-CEM; for Activity: CCRF-CEM. The class given is functional, organism-based. In short, it runs like this:
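CEM T cells carrying an HIV-1 LTR-driven GFP plasmid; 5 × 10^5 cells infected 2 h in 100 µl with supernatant of chronically HIV-infected H9 cells (20 ng/mL p24 equivalent) with compounds at 1000, 100, 10, 1 µM; medium then added, 72 h culture; inhibition scored by GFP expression; IC50 = concentration inhibiting 50% infection; zidovudine internal positive control.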

Data set [3] can be described thus: Cytotoxicity against human MOLT3 cells by MTS assay. It is filed as cell-based. The following applies: MOLT-3 cells. In short, it runs like this:
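MOLT-3 cells (1 × 10^4) seeded with or without compounds at 1000 to 1 µM. Metabolic activity read colorimetrically as MTS formazan formation. CC50 is the concentration giving 50% inhibition of metabolic activity.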

Data set [4] in a line: Selectivity index, ratio of CC50 for human MOLT3 cells to IC50 for HIV1. The class given is functional, MOLT-3. In short, it runs like this: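 SI = CC50/IC50. CC50 from MTS formazan colorimetric assay: 1 × 10^4 MOLT-3 cells with or without compounds at 1000 to 1 µM, concentration reducing metabolic activity 50%. IC50 from CEM-GFP HIV-1 infection (2 h exposure with compounds at 1000–1 µM, 72 h culture, GFP read-out).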

A short description of data set [5]: Ratio of compound CC50 to AZT CC50 for human MOLT3 cells. The class given is cell-based. As to conditions: MOLT-3 cells.
The subject of data set [6] is Human immunodeficiency virus 1. The data set is described as follows: Ratio of AZT IC50 to compound IC50 for HIV1. It is filed as functional.

As usually defined, the IC50 is the midpoint of a concentration-inhibition curve. A low value points to inhibition by little substance. For orientation: CC50 means the concentration that lowers cell viability or growth by half.

In the case of `CCOC(=O)[C@@]1(n2cc(C)c(=O)[nH]c2=O)C[C@H](P(=O)(OCC)OCC)N(C)O1` (racemic), the result in data set [1] was inactive. Further, the IC50 in data set [2] was more than 1000 µM. For the same compound, in data set [3], the CC50 is more than 1000 µM.
On to `CCOC(=O)[C@@]1(n2cc(F)c(=O)[nH]c2=O)C[C@H](P(=O)(OCC)OCC)N(C)O1` (racemic), for which the “Ratio CC50/IC50” value in data set [4] is 4.5. Also, the result in data set [1] was inactive. The compound also displayed an IC50 in data set [2] of 220 µM. The selectivity ratio in data set [5] stood at 83. In addition, in data set [3], the CC50 was more than 1000 µM. The “Ratio IC50” value in data set [6] is given as 28.
Consider `CCOC(=O)[C@@]1(n2ccc(=O)[nH]c2=O)C[C@H](P(=O)(OCC)OCC)N(C)O1` (racemic), for which the “Ratio CC50/IC50” value in data set [4] worked out at 7.57. Besides, the result in data set [1] was inactive. The compound further showed a half-inhibitory concentration (IC50) in data set [2] of 132 µM. Moreover, the selectivity ratio in data set [5] was determined as 83. The CC50 in data set [3] is more than 1000 µM. Besides, in data set [6], the “Ratio IC50” value is reported as 28.
As for `CCOC(=O)[C@@]1(n2ccc(NC(C)=O)nc2=O)C[C@H](P(=O)(OCC)OCC)N(C)O1` (racemic), the outcome in data set [1] was inactive. This compound also registered an IC50 in data set [2] of more than 1000 µM. In addition, the cytotoxic concentration (CC50) in data set [3] was more than 1000 µM.
In the case of `CCOC(=O)[C@@]1(n2ccc(N)nc2=O)C[C@H](P(=O)(OCC)OCC)N(C)O1` (racemic), the “Ratio CC50/IC50” value in data set [4] came to 7.02. For the same compound, the result in data set [1] was inactive. This compound also registered an IC50 in data set [2] of 180 µM. The same compound had a 50% cytotoxic concentration (CC50) in data set [3] of more than 1000 µM.
In the case of `CCOC(=O)[C@]1(n2cc(C)c(=O)[nH]c2=O)C[C@H](P(=O)(OCC)OCC)N(C)O1` (racemic), the result in data set [1] and in data set [2] was inactive.
Take `CCOC(=O)[C@]1(n2cc(F)c(=O)[nH]c2=O)C[C@H](P(=O)(OCC)OCC)N(C)O1` (racemic): the result in data set [1] and in data set [2] was inactive.
`CCOC(=O)[C@]1(n2ccc(NC(C)=O)nc2=O)C[C@H](P(=O)(OCC)OCC)N(C)O1` (racemic): the outcome in data set [1] and in data set [2] was inactive.
Regarding `CCOC(=O)[C@]1(n2ccc(=O)[nH]c2=O)C[C@H](P(=O)(OCC)OCC)N(C)O1` (relative stereo), the outcome in data set [1] and in data set [2] was inactive.
For `Cc1cn([C@H]2C[C@H](N=[N+]=[N-])[C@@H](CO)O2)c(=O)[nH]c1=O` [ZIDOVUDINE], the “Ratio CC50/IC50” value in data set [4] is given as 1.57. This compound also displayed an IC50 in data set [2] of 7.7 µM. The CC50 in data set [3] is 12.1 µM.
